Published values collected from several papers.
Lines come from different studies, so protocols differ.
Target: Ephrin type-B receptor 6 (EPHB6, Homo sapiens, UniProt O15197)
Sequence (O15197 32-1021, as in one of the studies): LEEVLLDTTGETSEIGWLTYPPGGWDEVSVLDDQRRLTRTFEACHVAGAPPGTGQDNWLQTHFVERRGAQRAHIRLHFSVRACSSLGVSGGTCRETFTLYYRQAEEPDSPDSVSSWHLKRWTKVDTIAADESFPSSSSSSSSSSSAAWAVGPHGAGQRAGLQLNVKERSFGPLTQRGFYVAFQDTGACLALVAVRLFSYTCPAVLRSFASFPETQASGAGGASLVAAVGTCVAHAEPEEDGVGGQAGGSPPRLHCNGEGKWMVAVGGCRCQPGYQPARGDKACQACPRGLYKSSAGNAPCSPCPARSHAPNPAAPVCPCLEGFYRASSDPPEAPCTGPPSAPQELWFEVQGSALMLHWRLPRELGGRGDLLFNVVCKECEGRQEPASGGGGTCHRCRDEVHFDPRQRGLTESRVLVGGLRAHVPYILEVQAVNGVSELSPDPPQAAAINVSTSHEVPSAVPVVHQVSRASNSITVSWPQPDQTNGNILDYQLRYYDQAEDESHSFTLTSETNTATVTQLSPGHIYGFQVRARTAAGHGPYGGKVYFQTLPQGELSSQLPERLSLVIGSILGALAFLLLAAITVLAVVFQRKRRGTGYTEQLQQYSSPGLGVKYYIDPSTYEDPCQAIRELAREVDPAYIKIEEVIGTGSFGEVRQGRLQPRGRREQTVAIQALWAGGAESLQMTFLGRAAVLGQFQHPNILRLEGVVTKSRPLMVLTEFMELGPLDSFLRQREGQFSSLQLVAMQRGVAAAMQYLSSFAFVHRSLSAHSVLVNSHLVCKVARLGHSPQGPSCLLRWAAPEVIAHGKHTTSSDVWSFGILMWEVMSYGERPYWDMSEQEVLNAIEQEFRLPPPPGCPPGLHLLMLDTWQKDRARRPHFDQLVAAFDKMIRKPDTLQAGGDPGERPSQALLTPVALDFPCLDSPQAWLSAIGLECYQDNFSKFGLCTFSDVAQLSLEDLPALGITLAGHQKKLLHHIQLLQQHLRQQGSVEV

| Compound | effect on | method | concentration | remaining binding |
| --- | --- | --- | --- | --- |
| CN(c1ccnc(CNc2nc(Nc3ccc4c(c3)CC(=O)N4)ncc2C(F)(F)F)n1)S(C)(=O)=O | cell-free assay | competition with immobilised ligand | 1 µM | 54% |
| O=C(c1ccc(Nc2nccc(-c3cc4ccccc4s3)n2)cc1)N1CCC(N2CCCC2)CC1 | binding | competition with immobilised ligand | 1 µM | 2.5% |
| C=CC(=O)N1CCC(C(=O)NCC(=O)N2CCN(c3nc(-c4cnc(N)nc4C(F)F)nc(N4CCOCC4)n3)CC2)CC1 | binding | competition with immobilised ligand | 1 µM | 65% |
| CN(CCCC(F)(F)F)c1nccc(-c2cnn3ncccc23)n1 | binding |  | 1 µM | 100% |
| COc1ncc2cc3ccccc3nc2c1C#N | cell-free assay | competition with immobilised ligand | 5 µM | 73% |
| c1cnn2ncc(-c3ccnc(N4CCC45COC5)n3)c2c1 | binding |  | 1 µM | 63% |
| Nc1ncc2c(n1)-c1c([nH]c3ccc(C#CC4CC4)cc13)CCCC2 | binding | competition with immobilised ligand | 1 µM | 84% |
| O=C(Nc1cccnn1)N1CCC(=Cc2cccc(Oc3ccc(C(F)(F)F)cn3)c2)CC1 | cell-free assay | competition with immobilised ligand | 1 µM | 100% |
| O=C(c1ccc(Nc2ncc(Cl)c(-c3ccc(Cl)s3)n2)cc1)N1CCC(N2CCCC2)CC1 | binding | competition with immobilised ligand | 1 µM | 0% |
| F[C@@H]1CCN(c2nccc(-c3cnn4ncccc34)n2)C1 | binding |  | 1 µM | 100% |
| c1cncc(-c2cccc(Nc3nccc(NC4CCCCC4)n3)c2)c1 | binding | competition with immobilised ligand | 10 µM | 1.6% |
| N[C@@H]1CCN(c2nccc(-c3cnn4ncccc34)n2)C1 | binding |  | 1 µM | 52% |
| Cc1c[nH]c2nccc(Oc3c(F)cc(Nc4cc(Cl)nc(N)n4)cc3F)c12 | cell-free assay | competition with immobilised ligand | 0.1 µM | 96% |
| Cc1cnn2ncc(-c3ccnc(N(C)C)n3)c2c1 | binding |  | 1 µM | 80% |
| C[C@@]1(Cc2ccc(C#N)cc2)C(=O)N(c2cc(Cl)cc(Cl)c2)c2ncc(C(=O)NC3(c4nc(C5CCC5)no4)CC3)n21 | cell-free assay | competition with immobilised ligand | 1 µM | 100% |
| CNC(=O)[C@@H]1CC[C@@H](n2c(-c3ccc4cnccc4c3)nc3ccc(C(=O)NCc4cccc(C(N)=O)c4)cc32)C1 | binding | competition with immobilised ligand | 1 µM | 100% |
| CNC(=O)c1ccc(Nc2ncc(C(F)(F)F)c(NCc3nccnc3N(C)S(C)(=O)=O)n2)cc1 | cell-free assay | competition with immobilised ligand | 0.1 µM | 100% |
| O=C(NCC1CCOCC1)c1n[nH]cc1NC(=O)c1c(F)cccc1F | binding | competition with immobilised ligand | 1 µM | 91% |
| C[C@H]1CCN(c2nccc(-c3cnn4ncccc34)n2)C1 | binding |  | 1 µM | 85% |
| CS(=O)(=O)N1CCCC(NC(=O)[C@H](CCC2CCCCC2)NC(=O)c2ccc(CNC(=O)c3cnc4ccccn34)cc2)C1 (stereo partly shown) | cell-free assay | competition with immobilised ligand | 0.1 µM | 98% |
| O=C(NCCCN1CCOCC1)c1ccc(Nc2nccc(-c3cc4ccccc4s3)n2)cc1 | binding | competition with immobilised ligand | 1 µM | 18% |
| COc1ccnn2ncc(-c3ccnc(N(C)C)n3)c12 | binding |  | 1 µM | 27% |
